From PubChem BioAssay
Runt-CBFb FRET – inhibitors of human RUNX1 Runt domain binding to CBFb. Cerulean-Runt/Venus-CBFb FRET ratio 530/480, 1 h. inhibition, % at 20 µM. hit rate 0.46% among 220,000;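 active means inhibition over about 50% at 20 µM in the single-dose screen, limit read from the data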;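 further: 0% = DMSO wells and 100% = excess unlabeled CBFb competitor control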
Target sequence (Q01196 whole entry, looked up, the tested form may be a part): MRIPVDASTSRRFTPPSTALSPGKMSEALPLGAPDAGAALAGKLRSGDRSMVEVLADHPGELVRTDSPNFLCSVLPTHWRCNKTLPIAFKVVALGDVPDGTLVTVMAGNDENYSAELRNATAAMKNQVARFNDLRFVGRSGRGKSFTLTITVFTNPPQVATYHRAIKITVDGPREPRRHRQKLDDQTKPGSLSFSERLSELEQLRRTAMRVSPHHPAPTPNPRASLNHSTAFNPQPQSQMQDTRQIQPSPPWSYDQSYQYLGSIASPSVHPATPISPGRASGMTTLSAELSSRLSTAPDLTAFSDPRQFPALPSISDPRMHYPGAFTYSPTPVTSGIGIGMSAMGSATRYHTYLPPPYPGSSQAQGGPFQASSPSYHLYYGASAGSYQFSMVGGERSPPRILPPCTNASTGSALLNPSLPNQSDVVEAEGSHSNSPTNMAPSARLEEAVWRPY
Target sequence (Q13951 whole entry, looked up, the tested form may be a part): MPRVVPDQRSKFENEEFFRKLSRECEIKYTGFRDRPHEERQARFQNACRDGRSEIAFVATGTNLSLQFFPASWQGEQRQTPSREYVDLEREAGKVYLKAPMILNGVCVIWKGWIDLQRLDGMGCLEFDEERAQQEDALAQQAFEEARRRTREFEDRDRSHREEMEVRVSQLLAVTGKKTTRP
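Assay system: Cerulean-Runt domain fusion protein, energy donor; Signal: fluorescence energy transfer, 422 nm excitation, 530/480 nm emission; Timing: 1 h compound exposure, room temperature; Control set: unlabeled CBFb; Medium: Tris buffer pH 7.5 with salts and BSA; Compound: single test concentration of 20 µM, 1% DMSO final; Probe or stimulus: Venus-CBFb 100 nM.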
RanGTP-Imp inh – disruptors of Ran-importin-beta complex formation – biochemical, FRET, CFP-Ran, YFP-importin-beta, homogeneous, primary screen; cell-free CFP-Ran/YFP-importin-beta FRET ratio; inhibition, % (concentration not given with the values); hit rate 1.1% among 300,000; AID 2216;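 active means more than half of the replicate wells show a fall in the fluorescence ratio signal beyond about 16%, limit read from the data, passing the limit was not always enough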;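 further: 0% = DMSO wells and 100% = Ran loaded with GDP instead of GTP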
Hck Nef HTS – human Hck-Nef kinase inhibition; hit rate 0.68% among 220,000; inhibition, % at 20 µM; P08631; Recombinant Hck-YEEI plus Nef, Z-Lyte FRET kinase assay;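 active means Hck-Nef kinase inhibition above about 50%, limit read from the data; inactive means inhibition below that limit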;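 further: 0% = DMSO with Hck plus Nef and 100% = Hck alone without Nef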
Runt-SMMHC FRET – inhibitors of human RUNX1 Runt domain binding to CBFb-SMMHC; Q01196+Q13951; Cerulean-Runt/Venus-CBFb-SMMHC FRET ratio 530/480, 1 h; inhibition, % at 20 µM; hit rate 0.74% among 220,000;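 active means mean inhibition across duplicate retests at 20 µM reaching about 50%, limit read from the data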;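 further: 0% = DMSO wells and 100% = wells with excess untagged CBFb-SMMHC; inhibitors lower the FRET ratio by blocking Runt binding to CBFb-SMMHC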
Tb hexokinase – T. brucei hexokinase 1 inhibition; recombinant TbHK1, G6PDH-coupled NADH A340; AID 1430; inhibition, % at 10 µM; hit rate 0.11% among 220,000;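 active means inhibition of 50% or more in the single-dose primary screen; inactive means inhibition below 50%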
p97 inhibitor – human p97 ATPase inhibition. P55072. recombinant p97 ATPase, Kinase-Glo ATP luminescence, 3 h. inhibition, % at 8 µM. hit rate 0.42% among 220,000. AID 1481; in the data active means inhibition above about 15%;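 further: 0% = DMSO vehicle and 100% = wells lacking enzyme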
* marks the source's active call; other numbers are inactive results; . = no result given; + = active, no number. An excerpt weighted towards active compounds, which were near 2.1% of everything screened.

SMILES	Runt-CBFb FRET	RanGTP-Imp inh	Hck Nef HTS	Runt-SMMHC FRET	Tb hexokinase	p97 inhibitor
COc1ccc(CNC(=O)CN(C(=O)c2snc(C(N)=O)c2N)c2ccccc2F)cc1	.	-4	.	.	.	.
COCCn1c(=NC(=O)c2ccc3c(c2)OCO3)c(C#N)cc2c(=O)n3cccc(C)c3nc21	105*	43*	2	118*	-3	-3
Cc1cccn2c(=O)c3cc(S(=O)(=O)c4ccccc4)c(=N)n(Cc4ccco4)c3nc12	.	93*	31	.	-6	5
[O-][n+]1cccc2c(Br)cc(Br)c(O)c21	13	.	19	24	4	4
CC(=O)c1cc2ccc(O)cc2oc1=O	10	148*	+	81*	-9	2
Cc1cc(=O)oc2c(C)c3occc3cc12	.	0	.	.	.	.
CCOC(=O)c1[nH]c2c(c1-c1ccccc1)C(=O)CC(c1ccc(OC)c(OC)c1)C2 (configuration not stated)	102*	1	5	3	-2	1
CCOC(=O)N1CCN(C(=O)C2CCN(C(=O)c3ccc(C(C)(C)C)cc3)CC2)CC1	.	1	.	.	.	.
CCN(C(=O)c1coc(=O)c(Br)c1)c1ccc2c(c1)OCO2	-11	-11	12	-29	-28	5
CCCCC1=CC2=CC(=O)C(C)(OC(=O)c3cnc4ccccc4n3)C(=O)C2=CO1 (configuration not stated)	-26	-42	65*	-47	-15	.
CC(C)(C)c1ccccc1NC(=S)NC1CCCCC1	-2	83*	22	-3	-3	-3
Cc1cc2cccc(C)c2nc1SCC(=O)NC1CCCCC1	.	4	.	.	.	.
O=C(CCc1nc2ccccc2c(=O)[nH]1)N1CCCc2ccccc21	.	3	.	.	.	.
CCOC(=O)C1CCCN(C(=O)c2cc3c(=O)n4ccccc4nc3s2)C1 (configuration not stated)	.	-2	.	.	.	.
CCN1C=C(Cc2ccccc2C)C2=C(C1)C(c1ccccc1C)C(C#N)=C(N)O2 (configuration not stated)	1	10	7	0	-12	-6
CCOC(=O)c1c(NC(=O)C(C)Sc2cccc[n+]2[O-])sc2c1CCN(Cc1ccccc1)C2 (configuration not stated)	112*	.	5	81*	-15	6
Cc1ccccc1-n1c(=O)cc(N2CCN(Cc3ccccc3)CC2)[nH]c1=O	1	9	0	-8	1	5
O=C(COc1ccc(S(=O)(=O)N2CCOCC2)cc1)Nc1ccccc1C(F)(F)F	2	27*	5	2	1	0
O=C(NC(=S)Nc1cnc2ccccc2c1)c1ccccc1	2	8	139*	-3	-6	1
C=CCn1c(C(C)NC(=O)c2cccc(C)c2)n[nH]c1=S (configuration not stated)	6	-1	-10	8	-3	-1
CCCCCCNC(=O)C(C#N)c1nc2ccccc2nc1N1CCOCC1 (configuration not stated)	-9	6	-3	-110	-3	-7
COC(=O)C1CCN(c2cc(=O)n(C3CCCCC3)c(=O)[nH]2)CC1	0	63*	0	0	4	0
Cc1cc(C)c2cc(C#N)c(N3CCCC3)nc2c1	11	.	4	38	4	5
N#C[C@@H]1[C@@H]2C(=O)N(c3ccc4c(c3)OCCO4)C(=O)[C@@H]2C2c3ccccc3C=CN21 (some centres not stated)	-17	19*	1	-59	-11	5
COCCSc1nnc(NC(=O)C2CC(=O)N(CCc3ccc(F)cc3)C2)s1 (configuration not stated)	.	-1	.	.	.	.
SMILES	Runt-CBFb FRET	RanGTP-Imp inh	Hck Nef HTS	Runt-SMMHC FRET	Tb hexokinase	p97 inhibitor
CCCCCNC(=O)C(C#N)c1nc2ccccc2nc1N1CCCC1 (configuration not stated)	21	20*	0	-50	3	-2
COc1ccc(C2C=C(c3ccccc3)Nc3ncnn32)cc1 (configuration not stated)	18	6	1	63*	-25	-1
Cc1ccc2c(n1)sc1c(-c3ccc(Br)cc3)c(C#N)c(N)nc12	32	79*	22	92	-4	5
NS(=O)(=O)c1ccc(CCNC(=O)CCCCCn2c(=S)[nH]c3ccc(Br)cc3c2=O)cc1	-4	-2	50*	-5	24	1
Cc1cc(NCc2ccco2)nc2cc(O)ccc12	32	30*	14	76*	-14	0
O=C(CCN1C(=O)/C(=C/c2ccco2)SC1=S)Nc1ccc(O)cc1C(=O)O	.	-5	.	.	.	.
